# Screening results deposited in PubChem BioAssay by several laboratories.
# IEC-6 cytotox = counter-screen for KLF5 inhibitors: cytotoxicity in IEC-6 cells | IEC-6 cytotoxicity, luminescence viability | inhibition, % at 5 µM | actives 0.78% (n = 290,000) | AID 1825; in the data active means inhibition above about 22%;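 further: 0% = plate median of test compound wells and 100% = cytotoxic reference compound wells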
# Ba/F3 V617F tox = loss of viability in JAK2V617F-driven Ba/F3 cells; actives 1.1% (n = 220,000); inhibition, % at 5.6 µM; Ba/F3 EpoR-JAK2V617F viability, ATP luminescence;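 active means inhibition above the campaign mean plus 3 SD over all tested compounds, cut at about 24% in these data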;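 further: cytokine-independent growth of Ba/F3 cells driven by EpoR plus mutant JAK2; 0% = DMSO-treated cells and 100% = JAK inhibitor I control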
# b-catenin transl = modulators of beta-catenin nuclear translocation; HeLa beta-catenin nuclear translocation, immunofluorescence imaging; nuclear translocation activity, % at 5 µM; actives 0.3% (n = 190,000); AID 1665;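 active means nuclear translocation activity above 50% at 5 µM, with a well cell count of 50 or more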;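 further: per-cell ratio of nuclear to cytoplasmic median beta-catenin stain intensity; plate controls were DMSO negative control for no effect and GSK-3 inhibitor IX positive control for full effect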
#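 System: HeLa cells, endogenous beta-catenin; compound dosing: 5 µM primary single dose, 0.1% DMSO, 0.02–20 µM confirmation series; incubation: 24 h compound exposure at 37°C, 5% CO2; signal: beta-catenin immunofluorescence imaging with DAPI; evaluation: % activation, nuclear-to-cytoplasmic median beta-catenin signal ratio per cell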
# BaF3 tox = parental Ba/F3 viability inhibition as JAK2V617F counter-screen | inhibition, % at 5.6 µM | actives 1.1% (n = 220,000) | CellTiter-Glo ATP luminescence | AID 1486;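 active means inhibition above a per-campaign cutoff, the mean inhibition of all tested compounds plus 3 SD, cut at about 27% in these data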;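 further: 0% = DMSO wells and 100% = JAK Inhibitor I control wells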
# MT stabilizer = microtubule stabilizers in HeLa cells; AID 2205; HeLa tubulin immunostaining HCS, 24 h; share of cells brighter than vehicle mean+2SD; actives 0.83% (n = 200,000); % tubulin-high responders, % at 10 µM;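 active means plate Z-score above 3 for both tubulin-high and condensed-nucleus cell shares, with cell loss under 80%, at 10 µM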;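 further: anti alpha tubulin signal scored within the nucleus-defined area of each cell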
# APP 5UTR inh = APP translation inhibition | AID 1285 | actives 0.82% (n = 190,000) | SH-SY5Y APP 5'UTR-luciferase reporter, luminescence | inhibition, % at 2 µM;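 active means inhibition above a set limit, derived from the sample mean plus 3 SD, cut at about 45% in these data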
# Numbers without * were called inactive; · = no result shown. A selection: hits, their analogues and other compounds. The true share with any hit is near 2.2%.
SMILES,IEC-6 cytotox,Ba/F3 V617F tox,b-catenin transl,BaF3 tox,MT stabilizer,APP 5UTR inh
Cn1c(C(=O)N2CCCC(C(=O)O)C2)cc2sccc21 (centres undefined),2.4,-2.9,·,94.6*,2.0,-10.7
Cn1cccc/c1=N\c1cccc[n+]1C,0.6,72.6*,2.9,62.9*,·,·
CN(C)S(=O)(=O)c1cccc(NC(=O)c2cc(-c3cccs3)nn2-c2cccc(Cl)c2)c1,0.3,-1.1,30.0,5.4,13.4*,4.1
COc1ccc(C(=O)C2CCN(CC(=O)Nc3ccc(C)cc3)CC2)cc1,-3.8,·,·,·,·,·
CCOC(=O)C1(CCOC)CCN(C(=O)c2ccccc2-c2cccc(C)c2)CC1,3.6,3.5,1.6,81.5*,1.7,-5.0
Cn1cc(C(=O)Nc2ccc(F)c(F)c2)cn1,3.0,-1.7,-1.4,1.7,2.6,50.4*
O=C(Cc1ccccc1)Nc1ccc(NC(=O)c2ccco2)cc1Cl,-4.7,·,·,·,·,·
CC1(C)CC(=O)C2=C(C1)OC(N)=C(C#N)C21C(=O)N(CN2CCOCC2)c2ccccc21 (centres undefined),-1.9,-4.3,0.1,0.1,2.8,-7.8
CCOC(=O)N/N=C/c1ccc(N(CC)CC)cc1O,2.3,3.1,32.2,4.1,16.5*,26.6
Cc1ccc[n+](C(C)C(=O)c2ccc(-c3ccccc3)cc2)c1 (centres undefined),-12.0,57.7*,-2.8,68.7*,2.9,-9.1
COc1ccccc1-c1nnc(NC(=O)c2ccc3c(c2)OCO3)s1,0.7,-1.5,-3.5,1.1,17.6,46.1*
COc1cc(OC)c(OC)cc1CNC(=O)CCN1C(=O)c2cccc([N+](=O)[O-])c2C1=O,2.5,·,·,·,·,·
CC(=O)N1CCCN(Cc2cn(-c3ccc(C)cc3)nc2-c2cccc(C)c2)CC1,1.8,-0.4,4.4,40.6*,2.5,-6.2
CCC(C)n1c(SCC(=O)Nc2cc(C)on2)nc2ccccc2c1=O (centres undefined),-0.7,-1.6,-1.1,4.8,38.6*,14.3
Cn1c2c(c(=O)[nH]c1=O)C(c1cccc(O)c1)C1=C(N2)c2ccccc2C1=O (centres undefined),1.9,35.4*,3.2,15.7,19.9*,27.9
O=C(Nc1cccnc1)c1ccc(Cl)c(S(=O)(=O)N2CCCC2)c1,-0.1,·,·,·,·,·
Cc1cc2ccccn2c1C(=O)c1ccc([N+](=O)[O-])cc1[N+](=O)[O-],-0.8,·,·,·,·,·
CC1(C(=O)NNC(=O)c2ccc(=O)oc2)CC1Br (centres undefined),-2.7,0.2,-1.8,28.3*,·,·
CCc1ccc(NC(=O)C(=O)NCCOc2ccccc2Cl)cc1,0.1,-1.2,3.2,6.3,26.0*,-20.1
COc1cc(/C=C2\SC(N)=NC2=O)ccc1O,7.8,·,·,·,·,·
C#CC[N+](C)(C)CC#Cc1ccc(C)cc1,-4.2,41.4*,9.8,37.3*,7.3,-4.2
CCN(CC)c1ccc(/C=N/n2nnnc2N)c(O)c1,-3.4,5.5,·,2.6,24.4*,-12.9
CC(C)N1CC(C(=O)Nc2ccc(C#N)cc2)CC1=O (centres undefined),1.8,·,·,·,·,·
COc1ccc(N2C(=O)C(Cl)=C(Oc3cccc(OC)c3)C2=O)cc1,-3.9,0.4,0.2,7.0,4.6,49.3*
Cc1c(CCC(=O)N[C@@H](CC(C)C)C(=O)O)c(=O)oc2cc3oc4c(c3cc12)CCCC4,-6.4,·,·,·,·,·
SMILES,IEC-6 cytotox,Ba/F3 V617F tox,b-catenin transl,BaF3 tox,MT stabilizer,APP 5UTR inh
CCOc1ccc(Cc2c(Cl)nc(SC)nc2N(C)C)cc1,2.2,0.4,2.6,4.6,22.4*,2.6
CCOc1cc(NC(=S)NC)c(OCC)cc1NC(=O)c1ccc(OC)cc1,2.3,1.0,2.0,6.1,2.7,-1.3
CCc1nc(SCC(=O)Nc2cc(C)on2)c2c(C)c(C)sc2n1,-1.6,-3.4,-0.5,2.0,4.6,-1.6
Cc1ccc(SCC(=O)c2c(C)nc3cc(C)ccn23)cc1,7.0,-1.7,-2.4,-2.2,7.0,17.1
CCOc1cc(C)c(Cl)cc1S(=O)(=O)NCc1ccc2c(c1)OCO2,5.8,-0.7,3.9,1.9,34.8*,-5.7
CCCN1CCN(CC(O)COC(c2ccc(OC)cc2)c2ccc(OC)cc2)CC1 (centres undefined),8.2,·,·,·,·,·
C=CCc1cccc2cc(C(=O)N3CCN(C(=O)c4ccccc4)CC3)c(=O)oc12,0.1,·,·,·,·,·
OCCNCC(O)CN1c2ccccc2Sc2ccccc21 (centres undefined),-6.8,·,·,·,·,·
O=C(Nc1cc(=O)[nH]c(=O)[nH]1)c1cccc(Br)c1,11.3,12.2,2.2,36.7*,25.1*,7.6
CCOC(=O)c1ccccc1NC(=O)N[C@@H](C)C(=O)OC,-1.3,-1.9,·,-0.6,2.7,14.6
CCN(CC)CCCNC(=O)c1cc2c(-c3ccc(Cl)cc3)nn(C)c2s1,14.0,6.6,·,29.0*,3.9,-3.1
CC[C@H](C)[C@H](NC(=O)c1ccccc1)C(=O)NC(CC(=O)O)c1ccc(F)cc1 (some centres undefined),-6.4,·,·,·,·,·
CCOc1ccc2[nH]c(=O)c(CN(Cc3ccccc3OC)C(=O)c3ccccc3)cc2c1,-1.8,-1.1,-2.0,5.2,24.1*,6.1
Cc1nc(-c2ccc(Cl)cc2)sc1C1(C)CC(c2cccc(F)c2)=NO1 (centres undefined),·,·,1.0,·,·,·
N=c1ccn(Cc2ccc(F)cc2)cc1,-4.0,70.2*,0.4,60.7*,·,·
CCCCNc1nc2c(c(=O)n(C)c(=O)n2C)n1CCC,·,·,-1.3,·,·,·
O=C(NCc1cc2ccccc2[nH]1)C1CCC(=O)N(CCCN2CCCC2=O)C1 (centres undefined),10.5,·,·,·,·,·
[2H]c1c([2H])c([2H])c(-c2nc(N3CCCCCC3)sc2C(=O)c2ccccc2)c([2H])c1[2H],-3.5,3.7,-2.2,95.5*,2.5,-3.5
O=C(O)CC1S/C(=N/N=C/c2ccc([N+](=O)[O-])cc2)N(c2ccc(O)cc2)C1=O (centres undefined),-3.4,0.0,0.6,79.8*,2.3,-4.1
Cc1cc(NC(=O)CSc2nc(C3CC3)nc3sc(C)c(C)c23)no1,-0.8,-3.6,266.6*,3.0,33.5*,9.2
Cc1ccc(-c2nnc(SCC(N)=O)n2C)cc1,3.2,0.9,0.6,7.3,1.9,1.8
CCCn1c2c(c(=N)c3c1CCC3)CCCC2,-0.7,64.9*,-1.5,65.2*,1.9,-8.7
CC(C(=O)c1ccc(-c2ccccc2)cc1)[n+]1cccc(C(N)=O)c1 (centres undefined),-1.8,·,·,·,·,·
COC(CNC(=O)CN1CCN(Cc2ccccc2F)C1=O)OC,2.9,·,·,·,·,·
COc1cc(C2=NOC(C(=O)NCc3cccs3)C2)cc(OC)c1OC (centres undefined),20.7,82.2*,·,76.8*,26.8,·
